pIC50: −log10 of the molar value.
Test: Inhibition of yeast alpha-glucosidase pre-incubated for 10 mins followed by pNPG substrate addition and measured every 30 secs for 35 mins
Parameters: species or system Saccharomyces cerevisiae
How it was run: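 S. cerevisiae α-glucosidase (enzyme solution 2.0 U/mL) in 100 mM phosphate buffer, pH 7.5, with NaN3. Serial DMSO dilutions, nine concentrations, in triplicate. Preincubated 10 min at 28 °C, then p-NPG added (substrate solution 10 mM). A405 read every 30 s for 35 min. Inhibition taken from rate slope versus enzyme–substrate blanks; IC50 from three-parameter curve fit.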

Row | pIC50 | SMILES
1 | 5.17 | COc1ccc(-c2oc3cc(O)cc(O)c3c(=O)c2O[C@@H]2O[C@@H](C)[C@H](OC(=O)/C=C\c3ccc(O)cc3)[C@@H](O)[C@H]2OC(=O)/C=C/c2ccc(O)cc2)cc1
2 | 4.89 | C[C@@H]1O[C@@H](Oc2c(-c3ccc(O)cc3)oc3cc(O)cc(O)c3c2=O)[C@H](OC(=O)/C=C/c2ccc(O)cc2)[C@H](O)[C@H]1OC(=O)/C=C/c1ccc(O)cc1
3 | 4.55 | COc1ccc(-c2oc3cc(O)cc(O)c3c(=O)c2O[C@@H]2O[C@@H](C)[C@H](OC(=O)/C=C\c3ccc(O)cc3)[C@@H](O)[C@H]2OC(=O)/C=C/c2ccc(O)cc2)cc1O
4 | 5.23 | COc1ccc(-c2oc3cc(O)cc(O)c3c(=O)c2O[C@@H]2O[C@@H](C)[C@H](OC(=O)/C=C\c3ccc(O)cc3)[C@@H](O)[C@H]2OC(=O)/C=C\c2ccc(O)cc2)cc1
5 | 3.57 | C[C@H]1O[C@H](O[C@H]2[C@H](O)[C@@H](O)[C@@H](O[C@H]3[C@H](O)[C@@H](O)C(O)O[C@@H]3CO)O[C@@H]2CO)[C@H](O)[C@@H](O)[C@@H]1N[C@H]1C=C(CO)[C@@H](O)[C@H](O)[C@H]1O (some centres undefined) [ACARBOSE]
6 | 5.00 | COc1ccc(-c2oc3cc(O)cc(O)c3c(=O)c2O[C@@H]2O[C@@H](C)[C@H](OC(=O)/C=C/c3ccc(O)cc3)[C@@H](O)[C@H]2OC(=O)/C=C\c2ccc(O)cc2)cc1
7 | 4.45 | C[C@@H]1O[C@@H](Oc2c(-c3ccc(O)cc3)oc3cc(O)cc(O)c3c2=O)[C@H](OC(=O)/C=C\c2ccc(O)cc2)[C@H](O)[C@H]1OC(=O)/C=C/c1ccc(O)cc1
8 | 4.79 | C[C@@H]1O[C@@H](Oc2c(-c3ccc(O)cc3)oc3cc(O)cc(O)c3c2=O)[C@H](OC(=O)/C=C/c2ccc(O)cc2)[C@H](O)[C@H]1OC(=O)/C=C\c1ccc(O)cc1
9 | 4.57 | COc1ccc(-c2oc3cc(O)cc(O)c3c(=O)c2O[C@@H]2O[C@@H](C)[C@H](OC(=O)/C=C/c3ccc(O)cc3)[C@@H](O)[C@H]2OC(=O)/C=C/c2ccc(O)cc2)cc1

From ChEMBL document CHEMBL4330146, “Identification of α-Glucosidase Inhibitors in Machilus litseifolia by Combined Use of High-Resolution α-Glucosidase Inhibition Profiling and HPLC-PDA-HRMS-SPE-NMR” (J Nat Prod, 2019)
